This note sets out measurements from ChEMBL document CHEMBL1156114 (Bioorg Med Chem Lett, 2009).

The subject of data set [1] is Human alphaherpesvirus 3. Kind of data set: Antiviral activity against Varicella zoster virus OKA infected human HEL cells assessed as reduction in viral plaque formation after 5 days. It counts as functional, cell-based. As to conditions: Human alphaherpesvirus 3, strain Oka vaccine, 120 h. A digest of the protocol: (§1)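 Confluent HEL cells infected with VZV at 20 PFU/well for 2 h. Residual virus removed, then compound added at varying concentrations in duplicate. Plaques counted after 5 days.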

In data set [2] the test system is Human alphaherpesvirus 3. In words: Antiviral activity against thymidine kinase deficient Varicella zoster virus 07/1 infected human HEL cells assessed as reduction in viral plaque formation after 5 days. In kind it is functional, organism-based. To be noted: Human alphaherpesvirus 3, 07/1, HEL, 120 h. The gist of the method: as §1
Data set [3] concerns the target T1, Thymidine kinase (Varicella-zoster virus) (UniProt P0C0E6).
T1 sequence (whole entry): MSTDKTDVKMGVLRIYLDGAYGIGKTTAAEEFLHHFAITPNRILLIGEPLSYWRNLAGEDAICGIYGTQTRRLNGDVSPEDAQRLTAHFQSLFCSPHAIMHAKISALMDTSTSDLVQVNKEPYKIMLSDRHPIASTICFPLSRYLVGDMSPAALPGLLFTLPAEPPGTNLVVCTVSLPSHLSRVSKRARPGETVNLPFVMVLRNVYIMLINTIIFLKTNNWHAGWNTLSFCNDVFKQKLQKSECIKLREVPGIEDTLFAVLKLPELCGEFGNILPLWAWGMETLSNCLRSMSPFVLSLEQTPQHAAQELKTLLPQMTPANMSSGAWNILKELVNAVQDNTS
Kind of data set: Ratio of Vmax to Km for Varicella zoster virus recombinant thymidine kinase. To be noted: Human alphaherpesvirus 3. The gist of the method: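 Km and Vmax for each compound as VZV TK substrate, from monophosphate formation at 0.5, 2, 5 and 12.5 µM compound. Enzyme in Tris-HCl pH 8 with 2.5 mM ATP and MgCl2, 37 °C, 60 min. Product quantified by reversed-phase HPLC with fluorescence detection (ex 340/em 415 nm).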

In data set [4] the target is T2, Thymidine kinase (Varicella-zoster virus, UniProt P0C0E6).
T2 sequence (P0C0E6 whole entry): T1 sequence (whole entry)
In words: Displacement of [CH3-3H]deoxythymidine from Varicella zoster virus recombinant thymidine kinase after 30 mins. Also noted: species or system Human alphaherpesvirus 3. A digest of the protocol: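 Inhibition of VZV TK phosphorylation of 1 µM [CH3-3H]dThd (0.1 µCi) in 50 mM Tris-HCl pH 8.0, 2.5 mM MgCl2, 10 mM DTT, 2.5 mM ATP, 10 mM NaF, 1 mg/mL BSA. Reaction started with enzyme, 37 °C for 30 min. Product captured on DE-81 discs, washed in ammonium formate then ethanol, and counted by scintillation. IC50 is the concentration inhibiting phosphorylation by 50%.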

Data set [5] can be described thus: Cytotoxicity against human HEL cells assessed as alteration of cell morphology by microscopy. In kind it is cell-based. A digest of the protocol:
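Confluent human embryonic lung (HEL) cell cultures, run in parallel with a VZV plaque-reduction assay. Compound added at varying concentrations in duplicate. Cells were examined by microscope for altered morphology. MCC is the lowest compound concentration that gives a microscopically detectable change in cell morphology.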

Data set [6] concerns Human alphaherpesvirus 3. In words: Antiviral activity against Varicella zoster virus YS infected human HEL cells assessed as reduction in viral plaque formation after 5 days. It counts as functional, organism-based. As to conditions: Human alphaherpesvirus 3, YS, 120 h. A digest of the protocol:
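Confluent HEL cells infected with VZV at 20 PFU/well for 2 h. Residual virus removed, then compound added at varying concentrations in duplicate. Plaques counted after 5 days. EC50 is the concentration reducing plaque formation by 50% versus untreated controls.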

Substrate in data set [7]: CCCCCc1ccc(-c2cc3cn([C@@H]4O[C@H](CO)[C@@H](O)[C@@H]4F)c(=O)nc3o2)cc1
In words: (§2) Activity at Varicella zoster virus recombinant thymidine kinase assessed as 5-monophosphate BCNA formation after 60 mins by HPLC. As to conditions: Human alphaherpesvirus 3. A digest of the protocol: (§3)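 VZV TK (1.5 pg) in 50 mM Tris-HCl pH 8, 2.5 mM MgCl2, 10 mM DTT, 2.5 mM ATP, 10 mM NaF; compound at 0.5, 2, 5 and 12.5 µM in DMSO; 37 °C for 60 min. Stopped in ice-cold methanol and centrifuged. Reversed-phase HPLC with ion-pairing phosphate buffer/acetonitrile gradient; nucleoside and 5'-monophosphate quantified by fluorescence (ex 340, em 415 nm).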

Substrate in data set [8]: CCCCCc1ccc(-c2cc3cn([C@@H]4O[C@H](CO)[C@@H](O)[C@H]4F)c(=O)nc3o2)cc1
The data set is described as §2. To be noted: Human alphaherpesvirus 3. The gist of the method:
as §3

Substrate in data set [9]: CCCCCc1ccc(-c2cc3cn([C@H]4C[C@H](O)[C@@H](CO)O4)c(=O)nc3o2)cc1
The description is as §2. To be noted: Human alphaherpesvirus 3. The gist of the method: as §3

Substrate in data set [10]: CCCCCc1ccc(-c2cc3cn([C@@H]4O[C@H](CO)[C@@H](O)C4(F)F)c(=O)nc3o2)cc1
Described as §2. To be noted: Human alphaherpesvirus 3. A digest of the protocol: as §3

A value given as a limit tells only on which side of the number the result lay.

In general, EC50 refers to the concentration giving half of the maximal effect. For orientation: IC50 means the concentration that inhibits the measured activity by half. One may read the Km as the substrate concentration at which the rate is half of its maximum. Usually Vmax stands for the rate approached at saturating substrate.

Take `CCCCCc1ccc(-c2cc3cn([C@@H]4O[C@H](CO)[C@@H](O)[C@H]4F)c(=O)nc3o2)cc1`: the EC50 in [1] is 0.75 µM; in [2], more than 20 µM. In addition, the Ratio in data set [3] worked out at 7.2. Further, the IC50 in data set [4] stood at 2.7 µM. Moreover, the MCC in data set [5] was more than 50 µM.

With `CCCCCc1ccc(-c2cc3cn([C@@H]4O[C@H](CO)[C@@H](O)C4(F)F)c(=O)nc3o2)cc1`, the EC50 in data set [1] is 1.5 µM; in data set [2], more than 50 µM; in data set [6], 6.7 µM. Also, the Ratio in data set [3] came out at 14. Moreover, the IC50 in data set [4] was determined as 13 µM. The MCC in [5] is not below 50 µM.

Take `CCCCCc1ccc(-c2cc3cn([C@H]4C[C@H](O)[C@@H](CO)O4)c(=O)nc3o2)cc1` [CF1743]: the half-inhibitory concentration (IC50) in data set [4] came out at 3.3 µM. For the same molecule, the MCC in data set [5] is not below 50 µM.

For the molecule `CCCCCc1ccc(-c2cc3cn([C@@H]4O[C@H](CO)[C@@H](O)[C@@H]4F)c(=O)nc3o2)cc1`, the EC50 in data set [1] was 0.007 µM; in data set [2], more than 50 µM; in data set [6], 0.011 µM. Moreover, in [3], the Ratio was found to be 45. Besides, the IC50 in data set [4] is 38 µM. Besides, in data set [5], the MCC was more than 50 µM.

B1: Thymidine kinase (Varicella-zoster virus), P0C0E6 (protein)
chain: T1 sequence (whole entry)
In the case of B1, the Km in data set [7] turned out to be 1.11 µM; in [8], 0.47 µM; in data set [9], 1.58 µM; in [10] it was 0.95 µM. The Vmax was 50 µM/h in [7], 3.4 µM/h in [8], 22 µM/h in data set [9] and 14 µM/h in data set [10].
